Bioassay records deposited in PubChem BioAssay by The Scripps Research Institute Molecular Screening Center.
TAAR1 antag – human TAAR1 antagonism. Q96RJ0. CHO RD-HGA16 TAAR1, Fluo-8 calcium fluorescence, antagonist. inhibition, % at 3 µM. 1.5% of 360,000 active;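 active means inhibition above a per-plate cutoff, the mean inhibition of test compounds on that plate plus 3 SD, cut at about 49% in these data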;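 further: 0% = DMSO plus EC80 beta-PEA response and 100% = DMSO alone without agonist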
Target sequence (Q96RJ0 whole entry, looked up): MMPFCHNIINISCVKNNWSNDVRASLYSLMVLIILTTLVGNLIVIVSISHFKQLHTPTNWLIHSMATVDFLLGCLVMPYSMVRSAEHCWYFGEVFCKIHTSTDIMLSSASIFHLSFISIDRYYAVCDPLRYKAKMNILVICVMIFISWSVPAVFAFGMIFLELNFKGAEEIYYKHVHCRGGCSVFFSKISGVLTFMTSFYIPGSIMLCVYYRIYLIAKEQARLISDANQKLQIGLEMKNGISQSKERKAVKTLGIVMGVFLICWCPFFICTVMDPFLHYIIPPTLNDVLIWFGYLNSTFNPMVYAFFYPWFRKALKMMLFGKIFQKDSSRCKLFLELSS
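System: CHO RD-HGA16 cells bearing hTAAR1. Reagent: EC80 β-phenethylamine stimulus. Schedule: seeding 17-24 h prior, 75-min 37 °C, 30-min RT dye loading. Signal: Fluo-8 intracellular calcium dye fluorescence, real-time kinetic reads. Read-out: % inhibition from peak post-agonist over basal fluorescence ratio. Benchmarks: vehicle wells and EC80 agonist wells. Replicates: n of 1.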
OX1R antag-1 – antagonists of human orexin 1 receptor; CHO/OX1R cells, Fluo-8 calcium fluorescence, orexin A; inhibition, % at 5 µM; 0.43% of 330,000 active;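 active means inhibition above its plate's threshold, mean inhibition of all tested compounds on the plate plus 3 SD, cut at about 37% in these data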;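 further: 0% = orexin A challenge wells and 100% = SB-334867-A antagonist wells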
TAAR1 ag – human TAAR1 agonism; Q96RJ0; CHO RD-HGA16 TAAR1, Fluo-8 calcium fluorescence; vehicle wells 0%, saturating PEA agonist 100%; activation, % at 3 µM; 0.99% of 360,000 active; AID 624467;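 active means activation above the mean activation of all test compounds in the run plus 3 SD, cut at about 38% in these data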
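Test system: RD-HGA16 (CHO) cells co-expressing Gα16 and hTAAR1 | Doses: Single dose, 3 µM | Schedule: 17-24 h seeding, 75 min 37 °C dye, 30 min RT | Evaluation: % activation from peak over basal fluorescence ratio, DMSO-to-PEA scaled | Technique: Kinetic Fluo-8 calcium fluorescence | Benchmarks: Low control DMSO, high control PEA (EC100)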
GalR3 antag – antagonists of human GalR3 | O60755 | HEK293 GalR3-CNG cAMP membrane potential fluorescence; galR3 body fused to GalR1 C-terminus | inhibition, % at 3 µM | 0.44% of 360,000 active | AID 651719;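 active means inhibition above the screen-wide average plus 3 SD, cut at about 13% in these data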;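 further: forskolin and galanin both at EC90 stimulate the cells; cAMP rise reported by CNG channel membrane potential dye signal; 0% = forskolin plus galanin with DMSO and 100% = forskolin alone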
OX1R antag-2 – blocks the human orexin 1 receptor; AID 485270; O43613; OX1R-expressing cells, FRET antagonist read-out; 1.8% of 330,000 active; inhibition, % at 6.6 µM; in the data active means inhibition mostly above about 38%, no sharp cut-off; inactive means mostly below about 40%;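 further: 0% = agonist challenge alone and 100% = reference antagonist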
CHO parental Ca – counter-screen for OX1R antagonists: effect in parental CHO cells. AID 463079. parental CHO-K1, ATP-induced calcium, Fluo-8 fluorescence. inhibition, % at 5.6 µM. 0.63% of 330,000 active;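 active means inhibition above that plate's mean sample inhibition plus 3 SD, cut at about 26% in these data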;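 further: 0% = ATP-challenged DMSO wells and 100% = DMSO wells without ATP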
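Material: Parental CHO cells | Reagent: ATP | Compound dosing: Single nominal dose of 5.6 µM per compound | Detection: Intracellular calcium via Fluo-8 no-wash fluorescent dye | Read-out: % inhibition of ATP-induced calcium mobilization | Benchmarks: Low control ATP plus DMSO, high control DMSO only | Replicates: Singlicate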
The depositor's hits bear a star; . = no result given. Only some compounds are listed: those with a hit (about 4.2% of all), similar ones and a draw of the others.

SMILES	TAAR1 antag	OX1R antag-1	TAAR1 ag	GalR3 antag	OX1R antag-2	CHO parental Ca
O=C(CS(=O)(=O)c1ccc(F)cc1)Nc1nnc(-c2ccccc2Cl)o1	2.0	-10.6	1.8	-1.7	45.4*	-12.4
CC(=O)Nc1cccc(-c2csc(Nc3ccccn3)n2)c1	-1.1	-9.9	4.3	-7.4	61.1*	-12.3
Cc1cc(OCCCC(=O)Nc2cccc(-n3cnnn3)c2)ccc1Cl	59.9*	21.9	6.9	-7.9	14.0	32.4
COc1ccc(C(=O)CSc2nnc(-c3cccnc3)n2Cc2ccco2)cc1	10.2	-30.8	1.3	-1.4	23.8	-5.5
O=C(CCN1C(=O)/C(=C/c2ccccc2Cl)SC1=S)Nc1cccnc1	50.3*	1.7	9.9	3.5	42.9	5.9
COc1n[nH]c(C(=O)Nc2nc3ccccc3s2)c1[N+](=O)[O-]	-3.4	-13.2	8.2	-2.1	28.2	4.8
CC1=CC(=O)C=C(C)C1=NOS(=O)(=O)c1ccccc1	52.4*	.	18.9	-1.5	.	.
COc1cc(/C=C(\C#N)c2nc3ccccc3s2)ccc1OCC(=O)Nc1ccccc1	.	43.5	.	.	12.2	45.7*
CCNC(=S)N1CCC(Cc2ccccc2)CC1	-10.3	-21.2	-2.1	-0.4	14.4	-22.2
COC(=O)c1cc(NC(=O)CN(c2ccc(OC)cc2)S(=O)(=O)c2ccc(F)cc2)ccc1Cl	53.0*	.	7.2	0.9	.	.
Cc1onc(-c2ccccc2)c1C(=O)N/N=C/c1ccc(Br)cc1	-2.8	-21.1	5.7	-1.9	5.9	-10.7
N#C/C(=C/c1ccncc1)c1nc2ccccc2s1	-1.1	50.6*	4.2	1.7	14.8	43.8*
NS(=O)(=O)c1ccc(CCNC(=O)COC(=O)/C=C/c2ccccc2Cl)cc1	-1.6	-17.0	41.5*	-3.6	15.3	-4.0
Cn1c(N)c(C(=O)COC(=O)C2(c3ccc(F)cc3)CCCC2)c(=O)n(C)c1=O	64.7*	-9.7	25.2	-4.0	15.3	-4.2
Cc1cccc(Oc2ccccc2NC(=O)CSCC(=O)Nc2cc(C)on2)c1	39.4	.	0.2	-2.8	.	.
Cc1cc(C(C)(C)C)oc1C(=O)N(CC(=O)NC1CCCC1)Cc1ccccc1	32.5	7.5	26.1	-4.6	13.7	-12.0
O=C(COC(=O)COc1ccccc1)Nc1ncc([N+](=O)[O-])s1	-7.5	-20.2	19.9	5.2	43.0*	2.0
CCOc1cc(/C=N/NC(=O)c2ccncc2)ccc1OC(=O)c1ccco1	-22.9	-5.9	1.4	-2.5	10.0	-3.5
O=C1/C(=C/c2cccnc2)Cc2ccc(Cl)cc21	8.7	-15.2	-1.2	-4.2	33.1	-18.9
O=C1[C@H]2[C@H](C=CC[C@H]2C(=O)N2CCN(c3ccccc3)CC2)CCN1Cc1ccc(Cl)c(Cl)c1	43.1	-10.7	25.3	-4.1	16.2	-21.6
CN(Cc1ccccc1)C1=CC(=[N+]2CCCCC2)CC(C)(C)C1	-4.4	13.6	0.0	41.6*	7.0	15.9
Cc1nn(C)c(C(=O)NNC(=S)NCc2ccco2)c1Cl	-3.3	-6.4	0.7	-2.9	16.0	3.2
COC(=O)c1ccc(OCC2c3cc(OC)c(OC)cc3CCN2C(=O)c2ccco2)cc1 (stereo unspecified)	61.4*	-16.1	15.0	-5.8	13.8	-8.3
Cc1[nH]c2ccccc2c1CN1CCC(Cc2ccccc2)CC1	6.7	-15.0	40.6*	0.0	21.4	-7.4
CC(=O)Nc1ccc(Nc2ncnc3c2cnn3-c2cccc(C)c2)cc1	27.9	-29.4	29.1	-6.1	21.4	-12.4
O=C(NCCc1ccc(F)cc1)C(=O)NCC1CCCN1S(=O)(=O)c1cccs1 (stereo unspecified)	60.8*	16.2	32.8	-2.8	68.7*	-19.8
CC1CC(C)CN(C(=O)COC(=O)c2cccc(S(=O)(=O)N(C)c3ccccc3)c2)C1 (stereo unspecified)	38.8	.	4.7	-4.0	.	.
COCCCNC(=O)c1cc(-c2cccnc2)nc2ccccc12	9.7	-7.8	1.8	-8.1	-7.5	-6.8
COc1cc(C(=O)Oc2ccccc2N)cc(OC)c1OC	-0.7	-24.2	1.0	-1.5	8.8	-6.0
CC(O)[C@H]1CNC(=O)C(=O)N1CC1(c2ccccc2)CC1 (stereo partly specified)	-8.3	-5.3	4.7	4.8	8.1	-10.8
